Results reported in ChEMBL document CHEMBL4342509, “New 8-Nitroquinolinone Derivative Displaying Submicromolar in Vitro Activities against Both Trypanosoma brucei and cruzi” (ACS Med Chem Lett, 2020).

Key:
Leishmania infantum = assay: Antileishmanial activity against Leishmania infantum MHOM/MA/67/ITMAP-263 axenic amastigotes expressing luciferase plasmid assessed as reduction in parasite viability incubated for 48 hrs by Steady Glow reagent based luminescence assay; format: functional, organism-based; settings: MHOM/MA/67/ITMAP-263, 48 h
[1] = system: Trypanosoma brucei brucei; assay: Antitrypanosomal activity against Trypanosoma brucei brucei AnTat 1.9 trypomastigotes assessed as reduction in parasite viability incubated for 69 hrs by Alamar Blue dye based assay; format: functional, organism-based; settings: AnTat 1.9, 69 h
How it was run: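 Bloodstream AnTat 1.9 parasites grown at 37°C, 5% CO₂ in MEM with Earle's salts (Baltz-type) plus 0.5 mM mercaptoethanol, 1.5 mM L-cysteine, 0.05 mM bathocuproine sulfate and 20% heat-inactivated horse serum. EC50 from nonlinear regression, three independent experiments in duplicate.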

HepG2 [2] = assay: Cytotoxicity against human HepG2 cells assessed as reduction in cell viability incubated for 72 hrs by MTT assay; format: cell-based; settings: hepg2, 72 h
[3] = Selectivity index, ratio of CC50 for human HepG2 cells to EC50 for Trypanosoma brucei brucei trypomastigotes AnTat 1.9; format: toxicity; settings: read-out: Ratio CC50/EC50
[4] = Electrochemical behavior of the compound assessed as redox potential corrected toward normal hydrogen electrode by cyclic voltammetry
[5] = system: Trypanosoma brucei brucei; assay: Antitrypanosomal activity against blood stream form of Trypanosoma brucei brucei S427 trypomastigotes overexpressing NTR assessed as inhibition of parasite growth; format: functional, organism-based
[6] = system: Trypanosoma brucei brucei; assay: Antitrypanosomal activity against bloodstream form of wild type Trypanosoma brucei brucei S427 trypomastigotes assessed as inhibition of parasite growth; format: functional, organism-based
Leishmania donovani [7] = assay: Antileishmanial activity against wild type Leishmania donovani BOB (MHOM/SD/62/1S-CL2D) promastigotes assessed as inhibition of parasite growth incubated for 72 hrs by resazurin dye based assay; format: functional, organism-based
How it was run: (§1)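 LdBOB promastigotes grown at 26 °C in modified M199; NTR1- or NTR2-overexpressing lines kept under nourseothricin (100 µg/mL). Triplicate cultures seeded at 5×10^4 parasites/mL with drug for 72 h; 50 µM resazurin added, fluorescence (ex 528/em 590 nm) read after a further 4 h.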

Leishmania donovani [8] = assay: Antileishmanial activity against Leishmania donovani BOB (MHOM/SD/62/1S-CL2D) promastigotes overexpressing NTR1 assessed as inhibition of parasite growth incubated for 72 hrs by resazurin dye based assay; format: functional, organism-based; how it was run: as §1
Leishmania donovani [9] = assay: Antileishmanial activity against Leishmania donovani BOB (MHOM/SD/62/1S-CL2D) promastigotes overexpressing NTR2 assessed as inhibition of parasite growth incubated for 72 hrs by resazurin dye based assay; format: functional, organism-based; how it was run: as §1
[10] = Microsomal stability in CD-1 mouse liver microsomes in presence of NADP measured up to 40 mins by LC-MS analysis; format: ADME, Microsome
How it was run: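 Compound incubated in duplicate with female CD-1 mouse microsomes at 37°C in 50 mM phosphate pH 7.4. Cofactors: 5 mM MgCl₂, 1 mM NADP, 0.4 U/mL G6PDH and 5 mM glucose-6-phosphate. […] Propranolol reference.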

[11] = Permeability of the compound in pH 7.4 Prisma HT buffer at 100 uM incubated for 4 hrs by PAMPA-BBB assay method; format: ADME; settings: read-out: permeability
[12] = Thermodynamic solubility of the compound in phosphate buffer at pH 7.4 by shake flask method; format: physicochemical
How it was run: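 Shake-flask test, miniaturised: 10 µL of a 50 mM stock in 990 µL phosphate buffer pH 7.4 (ionic strength 50 mM), n=4. Shaken 24 h at room temperature, then centrifuged 12,225 × g for 5 min. Supernatant mixed 1:1 with acetonitrile and read by UV spectrophotometry at compound λmax. Quantified against a three-point calibration (0, 25, 50 µM).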

HepG2 [13] = assay: Genotoxicity in human HepG2 cells assessed as induction of DNA damage at 1 to 10 uM incubated for 2 to 72 hrs by alkaline comet assay; format: toxicity, cell-based; settings: hepg2, 10 µM
How it was run: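 Cells embedded in 0.7% low-melting agarose on film. Alkaline electrophoresis at pH >13, 24 min at 0.8 V/cm, then neutralised, ethanol-fixed and SYBR Gold stained. % tail DNA is the median of 100 cells (two deposits); 1 mM MMS positive control; three independent experiments.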

[14] = Toxicity in orally dosed Swiss mouse administered once daily for 5 days; format: organism-based; settings: in vivo, po
[15] = Toxicity in Swiss mouse assessed as lesions on kidney at 25 mg/kg, po administered once daily for 5 days; format: organism-based; settings: in vivo, 120 h
[16] = Toxicity in Swiss mouse assessed as lesions on liver at 25 mg/kg, po administered once daily for 5 days; format: organism-based; settings: in vivo, 120 h
[17] = Toxicity in Swiss mouse assessed as lesions on brain at 25 mg/kg, po administered once daily for 5 days; format: organism-based; settings: in vivo, 120 h
[18] = Toxicity in Swiss mouse assessed as lesions on heart at 25 mg/kg, po administered once daily for 5 days; format: organism-based; settings: in vivo, 120 h
[19] = Toxicity in Swiss mouse assessed as lesions on lung at 25 mg/kg, po administered once daily for 5 days; format: organism-based; settings: in vivo, 120 h
[20] = Half life in Swiss mouse at 25 mg/Kg, po measured up to 24 hrs by LCMS analysis; format: ADME, organism-based; settings: in vivo
How it was run: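 Female Swiss mice, 8 weeks old, n=4, given a suspension by oral gavage at 25 mg/kg. Tail blood (100 µL, heparin) drawn at 0.5, 1, 3, 6, 9, 12 and 24 h. Samples extracted with ACN containing megalol internal standard plus QuEChERS salts. Analysed by LC-MS/MS (C8 column, negative ESI, MRM); calibration 10–1,000 ng/ml, LLOQ 10 ng/ml.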

Trypanosoma cruzi = assay: Antitrypanosomal activity against Trypanosoma cruzi CL Brener amastigotes infected in African green monkey Vero cells assessed as reduction in parasite growth incubated for 120 hrs at 24 hrs post-infection and measured on day 6 post-infection by hemocytometer based light microscopy; format: functional, organism-based
How it was run: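 Compounds, 2–4-fold serial dilutions over 0,1–25 µM final, applied for 120 h at 37°C. On day 6, released trypomastigotes pooled, centrifuged and counted by haemocytometer. EC50 by nonlinear regression; two experiments, triplicate wells.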

Leishmania donovani [21] = assay: Selectivity index, ratio of EC50 for wild type Leishmania donovani BOB (MHOM/SD/62/1S-CL2D) promastigotes to EC50 for Leishmania donovani BOB (MHOM/SD/62/1S-CL2D) promastigotes overexpressing NTR1; format: functional
[22] = system: Trypanosoma brucei brucei; assay: Selectivity index, ratio of EC50 for bloodstream form of wild type Trypanosoma brucei brucei S427 trypomastigotes to EC50 for blood stream form of Trypanosoma brucei brucei S427 trypomastigotes overexpressing NTR; format: functional
[23] = Toxicity in Swiss mouse assessed as apathy occurence at 50 mg/kg, po administered once daily for 5 days measured for 1 hr; format: organism-based; settings: in vivo
Plasma proteins = assay: Plasma protein binding incubated for 4 hrs by LCMS analysis

With `C[C@@H]1[C@H](O)[C@@H](C)/C=C/C=C/C=C/C=C/C=C/C=C/C=C/[C@H](O[C@@H]2O[C@H](C)[C@@H](O)[C@H](N)[C@@H]2O)C[C@@H]2O[C@](O)(C[C@@H](O)C[C@@H](O)[C@H](O)CC[C@@H](O)C[C@@H](O)CC(=O)O[C@H]1C)C[C@H](O)[C@H]2C(=O)O` [AMPHOTERICIN B] the EC50 (Leishmania infantum) was 0.06 µM.
Molecule `O=c1[nH]c2c([N+](=O)[O-])cc(C(F)(F)F)cc2cc1Cl` has an EC50 (Leishmania infantum) of 9.2 µM, an EC50 [1] of 0.57 µM and a CC50 (HepG2 [2]) of 31.4 µM. The selectivity ratio [3] was 55.
With `O=c1[nH]c2c([N+](=O)[O-])cccc2cc1Cl` the EC50 (Leishmania infantum) was 16 µM, the EC50 [1] was 1.2 µM and the selectivity ratio [3] was 71. The Activity [4] was -0.47 V.
`CCCCCCCCCCCCCCCCOP(=O)([O-])OCC[N+](C)(C)C` [MILTEFOSINE] gave an EC50 (Leishmania infantum) of 0.8 µM.
`O=c1[nH]c2ccc(C(F)(F)F)cc2cc1Cl` gave an EC50 (Leishmania infantum) of over 100 µM, an EC50 [1] of over 50 µM and a CC50 (HepG2 [2]) of over 100 µM.
`O=c1[nH]c2c([N+](=O)[O-])cccc2cc1Br` showed an EC50 [5] of 3.9 µM, an EC50 [6] of 17.7 µM and a selectivity ratio [3] of 48. For the same molecule, the EC50 (Leishmania donovani [7]) was 5.9 µM, the EC50 (Leishmania donovani [8]) was 0.47 µM and the EC50 (Leishmania donovani [9]) was 4.6 µM. It also gave an Activity [4] of -0.45 V.
`CC1CS(=O)(=O)CCN1/N=C/c1ccc([N+](=O)[O-])o1` (configuration not stated) [NIFURTIMOX] showed an EC50 [5] of 0.6 µM and an EC50 [6] of 1.9 µM.
With `O=c1[nH]c2c([N+](=O)[O-])cc(Br)cc2cc1Br` the EC50 (Leishmania infantum) was 6.5 µM, the EC50 [1] was 0.05 µM and the CC50 (HepG2 [2]) was 16.6 µM. For the same molecule, the selectivity ratio [3] was 332 and the Activity [4] was -0.37 V.
`O=c1[nH]c2c([N+](=O)[O-])cc(Br)cc2cc1Cl` gave an EC50 [5] of 0.02 µM, an EC50 [6] of 0.3 µM and an EC50 (Leishmania infantum) of 6.7 µM. It also gave an EC50 [1] of 0.012 µM, a CC50 (HepG2 [2]) of 18.1 µM and a selectivity ratio [3] of 1510. For the same molecule, the t1/2 [10] was over 0.667 h, the Papp at 4 h, 100 µM [11] was 40.5 ×10⁻⁶ cm/s and the Therm_solubility [12] was 21.7 µM. It also gave an EC50 (Leishmania donovani [7]) of 4.7 µM, an EC50 (Leishmania donovani [8]) of 0.3 µM and an EC50 (Leishmania donovani [9]) of 2.9 µM. The Activity (HepG2 [13]) was “Non-Toxic”, the NOAEL at 120 h [14] was 25 mg/kg and the Activity [15] was “Non-Toxic”. For the same molecule, the Activity [16] was “Non-Toxic”, the Activity [17] was “Non-Toxic” and the Activity [18] was “Non-Toxic”. The Activity [19] was “Non-Toxic”, the t1/2 [20] was 2.9 h and the EC50 (Trypanosoma cruzi) was 0.5 µM. The “Ratio EC50” value (Leishmania donovani [21]) was 16, the “Ratio EC50” value [22] was 15 and the Activity [23] was “Toxic”. It also gave an Activity (Plasma proteins) of 99% and an Activity [4] of -0.37 V.
For `COc1ccc2cc(C(F)(F)F)cc([N+](=O)[O-])c2n1`, the EC50 (Leishmania infantum) was over 100 µM, the EC50 [1] was 20.9 µM and the CC50 (HepG2 [2]) was over 100 µM. The selectivity ratio [3] was over 5 and the Activity [4] was -0.75 V.
Molecule `NCCCC(N)(C(=O)O)C(F)F` (configuration not stated) [EFLORNITHINE] has an EC50 [1] of 13.3 µM and a CC50 (HepG2 [2]) of over 100 µM.
In the case of `O=c1[nH]c2c([N+](=O)[O-])cc(C#CCCCO)cc2cc1Cl`, the EC50 (Leishmania infantum) is reported as 10.1 µM, the EC50 [1] is reported as 0.85 µM and the CC50 (HepG2 [2]) is reported as 32.7 µM. It also gave a selectivity ratio [3] of 38.
Molecule `Cc1ccc(C(=O)Nc2ccc(S(=O)(=O)O)c3cc(S(=O)(=O)O)cc(S(=O)(=O)O)c23)cc1NC(=O)c1cccc(NC(=O)Nc2cccc(C(=O)Nc3cc(C(=O)Nc4ccc(S(=O)(=O)O)c5cc(S(=O)(=O)O)cc(S(=O)(=O)O)c45)ccc3C)c2)c1` [SURAMIN] has an EC50 [1] of 0.03 µM, a CC50 (HepG2 [2]) of over 100 µM and a selectivity ratio [3] of over 3330.
